Most compounds without a hit are left out; they make up all but 5.8% or so of the library.
FAK blocker – inhibitors of human focal adhesion kinase | AID 727 | inhibition, %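 (tested at 7 µM)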 | Q05397 | 0.84% of 97,000 active | biochemical FAK kinase activity assay; in the data active = inhibition above about 19%;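 also: 0% = DMSO and 100% = reference compound high control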
PTK2B oligo ant – blocks oligomerization of human Pyk2 in cells. z-score (the deposit names both 25 µM and 10 µM). Q293 cells, Pyk2 FERM NanoBiT luminescence; hits give low values. 0.83% of 99,000 active. Q14289. AID 1347419;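 active = Z-score of -3 or lower, scaled per plate to the spread of control and sample wells; inactive = z-score above -3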;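 also: negative z-score means lost luminescence so less FERM oligomerization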
Target sequence (Q14289 whole entry, looked up): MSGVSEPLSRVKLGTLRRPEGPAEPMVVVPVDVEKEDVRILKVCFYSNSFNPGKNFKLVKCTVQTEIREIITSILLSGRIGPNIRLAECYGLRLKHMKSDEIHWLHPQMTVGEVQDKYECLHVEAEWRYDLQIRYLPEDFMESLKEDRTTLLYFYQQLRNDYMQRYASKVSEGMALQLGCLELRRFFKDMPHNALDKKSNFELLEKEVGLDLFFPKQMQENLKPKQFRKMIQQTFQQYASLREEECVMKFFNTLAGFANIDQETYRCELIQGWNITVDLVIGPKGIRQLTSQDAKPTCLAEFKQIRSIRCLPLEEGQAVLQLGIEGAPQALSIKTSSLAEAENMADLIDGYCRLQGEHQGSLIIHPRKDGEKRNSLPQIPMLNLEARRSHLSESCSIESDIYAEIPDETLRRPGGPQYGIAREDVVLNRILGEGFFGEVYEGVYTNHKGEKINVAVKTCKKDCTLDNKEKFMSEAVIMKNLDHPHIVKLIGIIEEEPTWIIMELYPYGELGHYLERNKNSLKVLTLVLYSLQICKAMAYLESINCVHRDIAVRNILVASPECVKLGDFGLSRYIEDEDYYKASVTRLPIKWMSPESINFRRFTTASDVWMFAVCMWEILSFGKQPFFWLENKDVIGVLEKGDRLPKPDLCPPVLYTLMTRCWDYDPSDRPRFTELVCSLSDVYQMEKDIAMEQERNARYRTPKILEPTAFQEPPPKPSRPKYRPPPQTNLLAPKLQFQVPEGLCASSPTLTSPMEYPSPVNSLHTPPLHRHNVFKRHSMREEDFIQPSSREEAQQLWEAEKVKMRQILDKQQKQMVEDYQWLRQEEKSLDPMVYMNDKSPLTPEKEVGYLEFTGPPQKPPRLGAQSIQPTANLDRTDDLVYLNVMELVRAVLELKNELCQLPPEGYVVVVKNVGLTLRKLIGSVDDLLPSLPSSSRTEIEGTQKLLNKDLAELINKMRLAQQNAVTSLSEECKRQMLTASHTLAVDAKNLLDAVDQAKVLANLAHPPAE
Plk1 PBD FP – Plk1 (human) PBD binding inhibition; Plk1 PBD phosphopeptide binding, fluorescence polarization; inhibition, %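 (tested at about 20 µM)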; 0.13% of 97,000 active; AID 693; in the data active = inhibition above about 34%, passing the limit was not always enough
PLK1 kinase inh – blocks human PLK1 kinase activity; P53350; recombinant PLK1 kinase, TR-FRET peptide phosphorylation; inhibition, % at 10 µM; 0.53% of 97,000 active; AID 619;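 active = inhibition of 50% or more in the single-concentration screen; inactive = inhibition below 50%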;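 also: 0% = DMSO max control and 100% = H-89 dihydrochloride min control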
Cav32 inh – human Cav3.2 channel inhibition, primary screen; O95180; Cav3.2-expressing cells, Fluo-4 calcium fluorescence FDSS; hits give low values; B-score at 10 µM; 4% of 100,000 active;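 active = single-dose well whose peak fluorescence ratio is a statistical outlier from its plate by either plate-standardised score or position-corrected B-score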
Rev-RRE block – inhibitors of HIV-1 Rev-RRE RNA interaction. P05866. Rev peptide-RRE RNA binding, FRET. inhibition, % at 8 µM. 0.79% of 97,000 active. AID 704;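 active = inhibition above the screen-wide mean plus 3 SD, cut at about 35% in these data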;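 also: 0% = median DMSO wells and 100% = median Neomycin B control wells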
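Assay system: Labelled RRE RNA duplex and labelled Rev peptide | Times: 5 min preincubation and 15 min binding, 25 °C | Detection: FRET, ex 480 nm, em 540 and 671 nm | Evaluation: % inhibition of FRET ratio versus controls | Benchmarks: DMSO wells as 0% and neomycin B wells as 100% inhibition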
* hit, by the source's call; / = not tested or not shown; [ ] = dose if it differs, or a comment.

SMILES	FAK blocker	PTK2B oligo ant	Plk1 PBD FP	PLK1 kinase inh	Cav32 inh	Rev-RRE block
CCOC(=O)C(C(=O)Nc1nc2ccccc2s1)C1CCCCC1 (stereo unspecified)	1	-2.2	-29	-16	-7.8*	16
O=C(COc1ccccc1)Nc1cccc(-c2nnc(-c3ccccc3)o2)c1	/	-0.87	/	/	0.4	/
CCOC(=O)c1c(C)nc2sc3c(c2c1-c1ccc(OC)cc1)NC(c1ccc(OC)cc1)NC3=O (stereo unspecified)	2	1.5	-35	-4	-0.22	2
Clc1ccccc1-c1nnc2sc(-c3ccccn3)nn12	0	-0.28	-21	-16	-0.3	3
CC1CC(C)CN(C(=O)Cn2c(SCC(=O)N3CCc4ccccc4C3)nc3ccccc32)C1 (stereo unspecified)	-1	-1.1	-4	-11	-8.4*	-1
Cc1cccc(S(=O)(=O)C(C#N)c2nc3ccccc3nc2N2CCCC2)c1 (stereo unspecified)	18	-0.2	-33	-4	-0.15	82*[fluorescence artefact?]
O=C(O)CC(Cc1ccccc1)c1ccc2c(c1)OCO2 (stereo unspecified)	-6	-0.19	3	-10	/	4
c1ccc(CSc2nnc(-c3cccs3)n2Cc2ccco2)cc1	7	-2.2	-1	-3	-3.6	4
O=C(Nc1ccc(N2CCCC2)cc1)c1ccccc1F	63*	1.2	10	-7	0.78	7
CCN(Cc1ccccc1)C(c1ccccn1)c1nnnn1C1CCCCC1 (stereo unspecified)	1	-0.62	-12	-4	-4*	11
Cc1ccc(C(=O)N/C(=C\c2cccs2)C(=O)NCCCn2ccnc2)cc1C	2	0.32	20	-9	1.4	3
CCCCNC(=O)C1CCCN1C(=O)Nc1cccc(OC)c1 (stereo unspecified)	2	0.28	12	-6	0.76	7
O=C(CN1CCCCC1)Nc1ccc(NC(=O)c2ccccc2Cl)cc1Cl	/	-0.55	/	/	/	/
O=C(NCC1CCCO1)c1ccc(N2CCCCC2)nc1 (stereo unspecified)	-2	0.18	-9	-22	-0.6	7
c1ccc(C(c2nnnn2C2CCCC2)N2CCN(c3nc4ccccc4s3)CC2)cc1 (stereo unspecified)	-2	-1.9	15	-16	-8.2*	6
Cc1cc(OCC(=O)N2CCc3ccccc3C2)c2c(-c3ccccc3)cc(=O)oc2c1	2	-1.6	-7	-16	-3.1	-3
CCOC(=O)CN1C(=O)S/C(=C/c2ccc(N3CCCCC3)o2)C1=O	4	-0.71	-122	-29	-1.1	112*[fluorescence artefact?]
O=C(CSc1nc2ccccc2[nH]1)Nc1ccccc1F	2	-0.35	-9	0	-0.37	4
Cc1cccc(N2CCN(C(=O)C3CCN(S(=O)(=O)c4cccc5cccnc45)CC3)CC2C)c1 (stereo unspecified)	/	/	-25	-7	/	/
O=C(Cc1ccccc1)NC(Nc1ccccc1)C(Cl)(Cl)Cl (stereo unspecified)	-4	-0.06	-8	-7	-4.2*	13
CC(C)CC(c1nnnn1C(C)C)N1CCN(c2cccc(Cl)c2)CC1 (stereo unspecified)	-3	-0.96	1	-3	-3.5*	6
O=C(OCC#CCSc1nnc(-c2cccc3ccccc23)o1)c1cccs1	-6	1.6	11	-3	-4.7*	10
O=[N+]([O-])c1ccc(/C=N/Nc2nc(-c3ccccc3)c3cc(Br)ccc3n2)o1	6	-2.2	-4	-13	/	22
Cc1ccccc1NC(=S)NC(=O)CCc1ccccc1	-2	-0.01	4	-3	-4*	-3
CC1Oc2ccccc2N(CC(=O)N2CCc3ccccc32)C1=O (stereo unspecified)	3	-0.79	-14	-18	-0.0095	3
Cn1nc(SCC(=O)O)sc1=S	4	0.14	-3	-7	-0.43	140*[fluorescence artefact?]
COC(=O)c1cnc(SC)nc1C	-3	0.28	36	-11	/	3
CCC(=O)c1ccc(OCC(=O)Nc2nn3cnnc3s2)cc1	-5	-0.05	-10	-3	-0.23	4
CCN1C(=O)C2(C(C#N)=C(N)Oc3n[nH]c(-c4ccc(Cl)cc4)c32)c2ccccc21 (stereo unspecified)	1	-3*	17	-6	0.31	11

Screens deposited in PubChem BioAssay by several laboratories.
